The target of one test is Glucagon receptor (Homo sapiens, UniProt P47871). Put plainly: Agonist activity at human glucagon receptor expressed in HEK293 cells assessed as cAMP accumulation after 30 mins by HTRF assay. Type of test: functional, cell-based. A general note: Changes in cAMP serve as a functional read-out for many G protein-coupled receptors.
For test [1], the target named is Glucagon-like peptide 1 receptor (Homo sapiens, UniProt P43220). The test is described as follows: Agonist activity at human GLP1R expressed in HEK293 cells assessed as cAMP accumulation after 30 mins by HTRF assay. It is filed as functional, cell-based.
In test [2] the target is T1, Gastric inhibitory polypeptide receptor (Homo sapiens, UniProt P48546).
T1 sequence (P48546 whole entry): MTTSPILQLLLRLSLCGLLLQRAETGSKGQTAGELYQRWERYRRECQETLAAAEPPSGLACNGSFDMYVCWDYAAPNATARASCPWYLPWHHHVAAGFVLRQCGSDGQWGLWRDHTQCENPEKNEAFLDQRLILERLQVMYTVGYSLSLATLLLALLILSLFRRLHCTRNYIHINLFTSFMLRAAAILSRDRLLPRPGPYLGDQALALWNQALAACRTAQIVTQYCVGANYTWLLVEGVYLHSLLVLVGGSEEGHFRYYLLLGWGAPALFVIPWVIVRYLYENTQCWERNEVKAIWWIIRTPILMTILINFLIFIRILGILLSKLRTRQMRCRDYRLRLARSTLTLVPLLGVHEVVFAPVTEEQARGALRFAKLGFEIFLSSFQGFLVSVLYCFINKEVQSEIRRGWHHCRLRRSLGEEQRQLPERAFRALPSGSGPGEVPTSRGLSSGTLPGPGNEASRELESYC
Put plainly: Agonist activity at human GIP receptor expressed in HEK293 cells assessed as cAMP accumulation after 30 mins by HTRF assay. It is filed as functional, cell-based.

Test [3] is described as follows: Agonist activity at monkey glucagon receptor expressed in HEK293 cells assessed as cAMP accumulation after 30 mins by HTRF assay. Type of test: cell-based, Macaca mulatta. The method, boiled down:
(§1)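 HEK293 lines stably expressing human or monkey receptor were detached with accutase. Cells were resuspended at 400 000 cells/mL in HBSS/20 mM HEPES/0.1% BSA/2 mM IBMX and exposed to peptide for 30 min at room temperature. cAMP was read by HTRF (665/620 nm) after 1 h lysis.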

Test [4] is described as follows: Agonist activity at monkey GIP receptor expressed in HEK293 cells assessed as cAMP accumulation after 30 mins by HTRF assay. Type of test: cell-based, Macaca mulatta. The method, boiled down: as §1
The species named for another test is Homo sapiens. The test is described as follows: Selectivity ratio of EC50 for human GIP receptor expressed in HEK293 cells to EC50 for human GLP1R expressed in HEK293 cells. It is filed as cell-based. The method, boiled down:
as §1

Glucagon receptor, sequence (P47871 whole entry): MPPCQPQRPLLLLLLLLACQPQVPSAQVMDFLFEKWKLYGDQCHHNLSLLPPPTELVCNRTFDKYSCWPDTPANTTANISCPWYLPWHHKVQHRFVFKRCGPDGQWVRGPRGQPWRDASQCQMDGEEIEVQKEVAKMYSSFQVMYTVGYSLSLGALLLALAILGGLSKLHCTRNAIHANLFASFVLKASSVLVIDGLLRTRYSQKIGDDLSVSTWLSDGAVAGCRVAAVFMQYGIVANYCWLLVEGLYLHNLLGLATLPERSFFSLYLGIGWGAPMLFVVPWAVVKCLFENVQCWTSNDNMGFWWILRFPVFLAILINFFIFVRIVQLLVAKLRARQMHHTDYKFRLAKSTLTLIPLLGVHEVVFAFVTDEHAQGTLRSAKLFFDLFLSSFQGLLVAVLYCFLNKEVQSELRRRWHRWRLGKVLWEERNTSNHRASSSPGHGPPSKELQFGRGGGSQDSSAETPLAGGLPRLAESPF
Glucagon-like peptide 1 receptor, sequence (P43220 whole entry): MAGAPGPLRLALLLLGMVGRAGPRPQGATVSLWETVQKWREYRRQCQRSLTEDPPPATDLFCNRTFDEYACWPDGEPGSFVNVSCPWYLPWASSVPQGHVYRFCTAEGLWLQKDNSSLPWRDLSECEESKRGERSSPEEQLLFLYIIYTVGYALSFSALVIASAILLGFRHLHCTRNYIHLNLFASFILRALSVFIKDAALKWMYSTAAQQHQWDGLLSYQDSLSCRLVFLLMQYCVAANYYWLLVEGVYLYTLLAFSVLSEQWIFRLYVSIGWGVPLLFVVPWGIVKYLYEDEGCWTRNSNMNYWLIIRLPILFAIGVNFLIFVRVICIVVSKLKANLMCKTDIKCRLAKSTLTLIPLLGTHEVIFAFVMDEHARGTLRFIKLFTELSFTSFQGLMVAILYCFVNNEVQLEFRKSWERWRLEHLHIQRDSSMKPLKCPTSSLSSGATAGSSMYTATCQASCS

For `CCCCCCCCCCCCCCCCCCC(=O)N[C@@H](CCC(=O)NCCCC[C@H](NC(=O)[C@H](CCC(N)=O)NC(=O)[C@H](CCCCN)NC(=O)[C@H](CO)NC(=O)[C@H](CC(C)C)NC(=O)[C@H](CC(=O)O)NC(=O)[C@H](CO)NC(=O)[C@@H](NC(=O)[C@H](Cc1ccccc1)NC(=O)[C@@H](NC(=O)CNC(=O)[C@H](CCC(N)=O)NC(=O)C(C)(C)NC(=O)[C@@H](N)Cc1cnc[nH]1)[C@@H](C)O)[C@@H](C)O)C(=O)N[C@@H](CC(=O)O)C(=O)N[C@@H](CCC(=O)O)C(=O)N[C@@H](CCC(N)=O)C(=O)N[C@@H](CCCNC(=N)N)C(=O)N[C@@H](C)C(=O)N[C@@H](CCCCN)C(=O)N[C@@H](CC(C)C)C(=O)N[C@@H](Cc1ccccc1)C(=O)N[C@H](C(=O)N[C@@H](CCC(=O)O)C(=O)N[C@@H](Cc1c[nH]c2ccccc12)C(=O)N[C@@H](CC(C)C)C(=O)N[C@@H](CCCCN)C(=O)N[C@@H](C)C(=O)NCC(=O)NCC(=O)N1CCC[C@H]1C(=O)N[C@@H](CO)C(=O)N[C@@H](CO)C(=O)NCC(=O)N[C@@H](C)C(=O)N1CCC[C@H]1C(=O)N1CCC[C@H]1C(=O)N1CCC[C@H]1C(=O)N[C@@H](CO)C(N)=O)[C@@H](C)CC)C(=O)O`, the half-maximal effective concentration (EC50) on Glucagon receptor was 0.0019 nM; in test [1], 0.0025 nM; in test [2], 0.0397 nM.

Regarding `CCCCCCCCCCCCCCCCC(=O)N[C@@H](CCC(=O)N[C@@H](CCC(=O)NCCCC[C@H](NC(=O)[C@H](CCC(N)=O)NC(=O)[C@H](CCCCN)NC(=O)[C@H](CO)NC(=O)[C@H](CC(C)C)NC(=O)[C@H](CC(=O)O)NC(=O)[C@H](CO)NC(=O)[C@@H](NC(=O)[C@H](Cc1ccccc1)NC(=O)[C@@H](NC(=O)CNC(=O)[C@H](CCC(N)=O)NC(=O)C(C)(C)NC(=O)[C@@H](N)Cc1cnc[nH]1)[C@@H](C)O)[C@@H](C)O)C(=O)N[C@@H](CC(=O)O)C(=O)N[C@@H](CCC(=O)O)C(=O)N[C@@H](CCC(N)=O)C(=O)N[C@@H](CCCNC(=N)N)C(=O)N[C@@H](C)C(=O)N[C@@H](CCCCN)C(=O)N[C@@H](CC(C)C)C(=O)N[C@@H](Cc1ccccc1)C(=O)N[C@H](C(=O)N[C@@H](CCC(=O)O)C(=O)N[C@@H](Cc1c[nH]c2ccccc12)C(=O)N[C@@H](CC(C)C)C(=O)N[C@@H](CCCCN)C(=O)N[C@@H](C)C(=O)NCC(=O)NCC(=O)N1CCC[C@H]1C(=O)N[C@@H](CO)C(=O)N[C@@H](CO)C(=O)NCC(=O)N[C@@H](C)C(=O)N1CCC[C@H]1C(=O)N1CCC[C@H]1C(=O)N1CCC[C@H]1C(=O)N[C@@H](CO)C(N)=O)[C@@H](C)CC)C(=O)O)C(=O)O`, the figures for the EC50 (on Glucagon receptor; in test [1]; in test [2]) were 0.0044 nM, 0.0022 nM and 0.224 nM, respectively.

Take `CC[C@H](C)[C@H](NC(=O)[C@H](Cc1ccccc1)NC(=O)[C@H](CCC(=O)O)NC(=O)[C@H](CCCCN)NC(=O)[C@H](C)NC(=O)[C@H](C)NC(=O)[C@H](CCC(N)=O)NC(=O)CNC(=O)[C@H](CCC(=O)O)NC(=O)[C@H](CC(C)C)NC(=O)[C@H](Cc1ccc(O)cc1)NC(=O)[C@H](CO)NC(=O)[C@H](CO)NC(=O)[C@@H](NC(=O)[C@H](CC(=O)O)NC(=O)[C@H](CO)NC(=O)[C@@H](NC(=O)[C@H](Cc1ccccc1)NC(=O)[C@@H](NC(=O)CNC(=O)[C@H](CCC(=O)O)NC(=O)[C@H](C)NC(=O)[C@@H](N)Cc1cnc[nH]1)[C@@H](C)O)[C@@H](C)O)C(C)C)C(=O)N[C@@H](C)C(=O)N[C@@H](Cc1c[nH]c2ccccc12)C(=O)N[C@@H](CC(C)C)C(=O)N[C@H](C(=O)N[C@@H](CCCCN)C(=O)NCC(=O)N[C@@H](CCCNC(=N)N)C(=O)O)C(C)C`: the concentration giving a half-maximal response (EC50) is above 100000 nM in test [3] (Macaca mulatta, HEK293, 0.5 h); above 100000 nM in test [2]; above 100000 nM in test [4] (Macaca mulatta, HEK293, 0.5 h).

In the case of GLUCAGON, the half-maximal effective concentration (EC50) in test [3] (hek293) was 0.0015 nM; in test [4] (hek293) it was above 100000 nM.

Consider `CCCCCCCCCCCCCCCCC(=O)N[C@@H](CCC(=O)N[C@@H](CCC(=O)NCCCC[C@H](NC(=O)[C@H](CCC(N)=O)NC(=O)[C@H](CCCCN)NC(=O)[C@H](CO)NC(=O)[C@H](CC(C)C)NC(=O)[C@H](CC(=O)O)NC(=O)[C@H](CO)NC(=O)[C@@H](NC(=O)[C@H](Cc1ccccc1)NC(=O)[C@@H](NC(=O)CNC(=O)[C@H](CCC(N)=O)NC(=O)C(C)(C)NC(=O)[C@@H](N)Cc1cnc[nH]1)[C@@H](C)O)[C@@H](C)O)C(=O)N[C@@H](CC(=O)O)C(=O)N[C@@H](CCC(=O)O)C(=O)N[C@@H](CCC(N)=O)C(=O)N[C@@H](CCCNC(=N)N)C(=O)N[C@@H](C)C(=O)N[C@@H](CCCCN)C(=O)N[C@@H](CC(C)C)C(=O)N[C@@H](Cc1ccccc1)C(=O)N[C@H](C(=O)N[C@@H](CCC(=O)O)C(=O)N[C@@H](Cc1c[nH]c2ccccc12)C(=O)N[C@@H](CC(C)C)C(=O)N[C@@H](CC(C)C)C(=O)N[C@@H](C)C(=O)NCC(=O)NCC(=O)N1CCC[C@H]1C(=O)N[C@@H](CO)C(=O)N[C@@H](CO)C(=O)NCC(=O)N[C@@H](C)C(=O)N1CCC[C@H]1C(=O)N1CCC[C@H]1C(=O)N1CCC[C@H]1C(=O)N[C@@H](CO)C(N)=O)[C@@H](C)CC)C(=O)O)C(=O)O`, for which the concentration giving a half-maximal response (EC50) stood at 0.0016 nM on Glucagon receptor, 0.0048 nM in test [1] and 0.189 nM in test [2].

For the compound `CCCCCCCCCCCCCCCCC(=O)N[C@@H](CCC(=O)NCCCC[C@H](NC(=O)[C@H](CCC(N)=O)NC(=O)[C@H](CCCCN)NC(=O)[C@H](CO)NC(=O)[C@H](CC(C)C)NC(=O)[C@H](CC(=O)O)NC(=O)[C@H](CO)NC(=O)[C@@H](NC(=O)[C@H](Cc1ccccc1)NC(=O)[C@@H](NC(=O)CNC(=O)[C@H](CCC(N)=O)NC(=O)C(C)(C)NC(=O)[C@@H](N)Cc1cnc[nH]1)[C@@H](C)O)[C@@H](C)O)C(=O)N[C@@H](CC(=O)O)C(=O)N[C@@H](CCC(=O)O)C(=O)N[C@@H](CCC(N)=O)C(=O)N[C@@H](CCCNC(=N)N)C(=O)N[C@@H](C)C(=O)N[C@@H](CCCCN)C(=O)N[C@@H](CC(C)C)C(=O)N[C@@H](Cc1ccccc1)C(=O)N[C@H](C(=O)N[C@@H](CCC(=O)O)C(=O)N[C@@H](Cc1c[nH]c2ccccc12)C(=O)N[C@@H](CC(C)C)C(=O)NC(C)(C)C(=O)N[C@@H](C)C(=O)NCC(=O)NCC(=O)N1CCC[C@H]1C(=O)N[C@@H](CO)C(=O)N[C@@H](CO)C(=O)NCC(=O)N[C@@H](C)C(=O)N1CCC[C@H]1C(=O)N1CCC[C@H]1C(=O)N1CCC[C@H]1C(=O)N[C@@H](CO)C(N)=O)[C@@H](C)CC)C(=O)O`, the EC50 on Glucagon receptor was 0.0154 nM; in test [1] it was 0.0064 nM; in test [2] it was 1.16 nM. The Ratio EC50 in the test listed under Homo sapiens worked out at 181.

Take `CCCCCCCCCCCCCCCCC(=O)N[C@@H](CCC(=O)N[C@@H](CCC(=O)NCCCC[C@H](NC(=O)[C@H](CCC(N)=O)NC(=O)[C@H](CCCCN)NC(=O)[C@H](CO)NC(=O)[C@H](CC(C)C)NC(=O)[C@H](CC(=O)O)NC(=O)[C@H](CO)NC(=O)[C@@H](NC(=O)[C@H](Cc1ccccc1)NC(=O)[C@@H](NC(=O)CNC(=O)[C@H](CCC(N)=O)NC(=O)C(C)(C)NC(=O)[C@@H](N)Cc1cnc[nH]1)[C@@H](C)O)[C@@H](C)O)C(=O)N[C@@H](CC(=O)O)C(=O)N[C@@H](CCC(=O)O)C(=O)N[C@@H](CCC(N)=O)C(=O)N[C@@H](CCCNC(=N)N)C(=O)N[C@@H](C)C(=O)N[C@@H](CCCCN)C(=O)N[C@@H](CC(C)C)C(=O)N[C@@H](Cc1ccccc1)C(=O)N[C@H](C(=O)N[C@@H](CCC(=O)O)C(=O)N[C@@H](Cc1c[nH]c2ccccc12)C(=O)N[C@@H](CC(C)C)C(=O)N[C@H](C(=O)N[C@@H](C)C(=O)NCC(=O)NCC(=O)N1CCC[C@H]1C(=O)N[C@@H](CO)C(=O)N[C@@H](CO)C(=O)NCC(=O)N[C@@H](C)C(=O)N1CCC[C@H]1C(=O)N1CCC[C@H]1C(=O)N1CCC[C@H]1C(=O)N[C@@H](CO)C(N)=O)[C@@H](C)CC)[C@@H](C)CC)C(=O)O)C(=O)O`: the figures for the EC50 (at Glucagon receptor; in test [1]; in test [2]) were 0.0025 nM, 0.0053 nM and 0.0582 nM, respectively.

As for `CCCCCCCCCCCCCCCCC(=O)N[C@@H](CCC(=O)NCCCC[C@H](NC(=O)[C@H](CCC(N)=O)NC(=O)[C@H](CCCCN)NC(=O)[C@H](CO)NC(=O)[C@H](CC(C)C)NC(=O)[C@H](CC(=O)O)NC(=O)[C@H](CO)NC(=O)[C@@H](NC(=O)[C@H](Cc1ccccc1)NC(=O)[C@@H](NC(=O)CNC(=O)[C@H](CCC(N)=O)NC(=O)[C@H](CO)NC(=O)[C@@H](N)Cc1cnc[nH]1)[C@@H](C)O)[C@@H](C)O)C(=O)N[C@@H](CC(=O)O)C(=O)N[C@@H](CO)C(=O)N[C@@H](CCCNC(=N)N)C(=O)N[C@@H](CCCNC(=N)N)C(=O)N[C@@H](C)C(=O)N[C@@H](CCC(N)=O)C(=O)N[C@@H](CC(=O)O)C(=O)N[C@@H](Cc1ccccc1)C(=O)N[C@H](C(=O)N[C@@H](CCC(=O)O)C(=O)N[C@@H](Cc1c[nH]c2ccccc12)C(=O)N[C@@H](CC(C)C)C(=O)N[C@@H](CCCCN)C(=O)N[C@@H](CC(N)=O)C(=O)NCC(=O)NCC(=O)N1CCC[C@H]1C(=O)N[C@@H](CO)C(=O)N[C@@H](CO)C(=O)NCC(=O)N[C@@H](C)C(=O)N1CCC[C@H]1C(=O)N1CCC[C@H]1C(=O)N1CCC[C@H]1C(=O)N[C@@H](CO)C(=O)O)[C@@H](C)CC)C(=O)O`, the concentration for a half-maximal effect (EC50) at Glucagon receptor amounted to 0.0007 nM; in test [1], 0.0039 nM; in test [2], 1.21 nM.

By EC50 is commonly meant the concentration needed to bring the measured effect to its halfway point.

Source of the values: ChEMBL document CHEMBL4118251 (J Med Chem, 2018).
